Compounds with a hit are over-represented: about 2.2% of the library has one in this group of screens.
CXCR6 inh: CXCR6 (human) receptor inhibition; 360,000 compounds, 0.36% hits; CHO-K1 PathHunter CXCR6 beta-arrestin, luminescence; inhibition, % at 20 µM; O00574; in the data active = inhibition above about 34%, passing the limit was not always enough;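 note: antagonist mode with CXCL16 agonist at 10 nM final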
Target sequence (O00574 whole entry, looked up): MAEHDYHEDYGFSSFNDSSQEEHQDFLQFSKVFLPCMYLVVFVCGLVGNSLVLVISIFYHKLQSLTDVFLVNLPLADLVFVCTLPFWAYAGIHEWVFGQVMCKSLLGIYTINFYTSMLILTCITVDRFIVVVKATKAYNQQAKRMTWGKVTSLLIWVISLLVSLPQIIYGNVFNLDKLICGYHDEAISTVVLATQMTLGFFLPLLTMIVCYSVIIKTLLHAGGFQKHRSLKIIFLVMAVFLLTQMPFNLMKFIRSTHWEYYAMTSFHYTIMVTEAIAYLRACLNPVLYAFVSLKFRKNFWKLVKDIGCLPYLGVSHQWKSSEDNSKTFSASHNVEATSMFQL
CCR6 antagonist: blocks CCL20-driven beta-arrestin recruitment at human CCR6; CHO-K1 CCR6 PathHunter beta-arrestin, luminescence, CCL20-stimulated; inhibition, % at 20 µM; AID 493098; 340,000 compounds, 0.49% hits;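 active = compounds whose inhibition of the agonist-driven luminescence signal at 20 µM reaches about 50%, limit read from the data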;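 note: cells stimulated with CCL20 at 14 nM final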
Target sequence (P51684 whole entry, looked up): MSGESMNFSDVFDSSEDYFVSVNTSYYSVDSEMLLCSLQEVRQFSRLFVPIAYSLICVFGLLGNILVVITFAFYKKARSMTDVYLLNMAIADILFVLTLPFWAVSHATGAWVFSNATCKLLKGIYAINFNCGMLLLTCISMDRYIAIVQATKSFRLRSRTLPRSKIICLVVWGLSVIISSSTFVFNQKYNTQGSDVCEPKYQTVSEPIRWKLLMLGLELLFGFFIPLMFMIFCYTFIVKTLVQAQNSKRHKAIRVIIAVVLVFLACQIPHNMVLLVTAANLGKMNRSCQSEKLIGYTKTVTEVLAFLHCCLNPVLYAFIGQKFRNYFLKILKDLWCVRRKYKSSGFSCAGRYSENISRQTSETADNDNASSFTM
m5-HT2A agonist: agonists of mouse serotonin 5-HT2A receptor (HTR2A). CHO-K1 mHTR2A beta-arrestin complementation, luminescence; percent of 30 µM serotonin response. activation, % at 7.6 µM. 360,000 compounds, 0.66% hits;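 active = activation above a run cutoff, the mean activation of all tested compounds plus 3 SD, cut at about 14% in these data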
APJ antagonist: APJ receptor antagonism. P35414. CHO-K1 APJ beta-arrestin complementation, luminescence. inhibition, % at 20 µM. 330,000 compounds, 0.32% hits. AID 2521;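 active = inhibition above about 40% at 20 µM, limit read from the data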;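 note: cells challenged with 10 nM apelin-13 agonist together with compound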
EBI2 antag: blocks human EBI2 receptor beta-arrestin signaling; AID 651636; 360,000 compounds, 0.81% hits; EBI2 beta-arrestin recruitment, luminescence, 7a,25-OHC stimulated; P32249; inhibition, % at 5 µM; in the data active = inhibition above about 38%;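 note: enzyme fragment complementation signal reports receptor beta-arrestin coupling in cells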
APJ agonist: activates the human apelin receptor APJ; P35414; CHO-K1 APJ PathHunter beta-arrestin, luminescence; 0% DMSO wells, 100% apelin; activation, % at 20 µM; 330,000 compounds, 0.11% hits;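 active = activation more than six SD over the plate average, tested at 20 µM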
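Material: CHO-K1 APJ beta-arrestin complementation cell line; Input: cell density 1000 per well; Incubation: compound stimulation 90 min at 25 °C, detection 60 min; Signal: luminescence from split beta-galactosidase complementation, Galacton Star/Emerald II substrate; Controls: DMSO-only wells as negative, 10 nM Apelin-13 as positive control.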
CXCR6 antag conf: CXCR6 antagonism confirmation, single concentration; 700 compounds, 65% hits; shares compounds with CXCR6 inh; inhibition, % at 20 µM; CHO-K1 CXCR6 PathHunter beta-arrestin, luminescence;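 active = mean inhibition over four retests above 40%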;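 note: receptor stimulated with 10 nM CXCL16 agonist; beta-galactosidase fragment complementation upon beta-arrestin recruitment to receptor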
Of the large screens only hits and unclear results are named; the others gave an inactive call (follow-up assays come after a bar, where shown).

CCOC(=O)[C@]12CCC=C1N(Cc1ccccc1)C(=O)[C@H](CC(=O)NCc1cccc(C(F)(F)F)c1)C2	none (no result: CCR6 antagonist, APJ antagonist, APJ agonist)
O=C(NCc1ccc(Cl)cc1)c1ccc(-c2ccc(F)c(F)c2)c2ccoc12	none (no result: CCR6 antagonist, APJ antagonist, APJ agonist)
Cc1ccc(Oc2ccccc2NC(=O)CN2C(=O)NC3(CCCC3)C2=O)cc1	CXCR6 inh 43.1 | CXCR6 antag conf inactive
Cn1cc(CNC(=O)C2CCCCC2)cn1	CXCR6 inh 43.0 | CXCR6 antag conf inactive
CC1(Cc2ccc(F)c(Cl)c2)C(=O)Nc2c(Cl)cccc21 (centres undefined)	none (no result: CCR6 antagonist, APJ antagonist, APJ agonist)
C=CCc1cccc(OC)c1OCCOCCn1ccnc1	none
CCCNC(=O)C1(C)CCCN(Cc2ccc(-c3ccccc3)o2)C1 (centres undefined)	none (no result: CCR6 antagonist, APJ antagonist, APJ agonist)
Cc1csc(NC(=O)CSc2nnc(-c3ccco3)n2C)n1	none
CCN(c1ccccc1)S(=O)(=O)c1ccc(NC(=O)c2nc(S(C)(=O)=O)ncc2Cl)cc1	CXCR6 inh 81.3, CCR6 antagonist 96.4 | CXCR6 antag conf 68.3
O=C(OCc1ccccn1)C1CCN(C(=O)c2ccc(Cl)cc2)CC1	none
N#CC(C#N)=C1C=CC=CN1/C(=C\c1ccco1)C(=O)c1ccccc1	CXCR6 inh 97.7, CCR6 antagonist 100.0, EBI2 antag 77.7 (no result: APJ antagonist, APJ agonist) | CXCR6 antag conf 105.0
COC(=O)[C@]12CCCCC=C1N(Cc1cccc3ccccc13)C(=O)[C@H](CC(=O)NCCc1ccccc1OC)C2	none (no result: CCR6 antagonist, APJ antagonist, APJ agonist)
COc1cccc(CNC(=O)[C@@H]2CCCN2C(=O)[C@H]2CCCCN2S(=O)(=O)c2ccc(OC)c(C)c2)c1	none (no result: CCR6 antagonist, APJ antagonist, APJ agonist)
CCOc1ccc(C(=O)N/N=C/c2cccc3cccnc23)cc1	CXCR6 inh 56.4 (no result: CCR6 antagonist) | CXCR6 antag conf 64.4
NS(=O)(=O)c1ccc(CNC(=O)NC23CC4CC(CC(C4)C2)C3)cc1	CXCR6 inh 61.3 | CXCR6 antag conf inactive
COc1cc(/C=C2\SC(=O)N(c3ccc(Cl)cc3)C2=O)cc([N+](=O)[O-])c1O	CXCR6 inh 46.4, CCR6 antagonist 77.4 (no result: APJ antagonist, APJ agonist) | CXCR6 antag conf 56.4
NC(=S)NN=C1c2cc(Cl)ccc2-c2c1cc(Cl)cc2[N+](=O)[O-]	CXCR6 inh 42.6, CCR6 antagonist 76.5 (no result: APJ antagonist, APJ agonist) | CXCR6 antag conf 59.1
COc1ccccc1NCC(=O)c1ccc(C)c(C)c1	CXCR6 inh 51.8, CCR6 antagonist 81.9 | CXCR6 antag conf inactive
O=C1C=CC2C3C(=O)N(c4ccccc4)C(=O)C3C1N2Cc1ccccc1 (centres undefined)	CXCR6 inh 51.3, CCR6 antagonist 58.8 (no result: APJ antagonist, APJ agonist) | CXCR6 antag conf 45.0
C=CCNc1nc(NCCOC)c2sc(-c3ccccc3)cc2n1	none (no result: CCR6 antagonist, APJ antagonist, APJ agonist)
C[C@@H]1CN([C@@H](C)CO)S(=O)(=O)c2ccc(Br)cc2O[C@H]1CN(C)C(=O)c1cccc(F)c1	none (no result: CCR6 antagonist, APJ antagonist, APJ agonist)
Cc1cc(C)c2c(=O)n(CC(=O)NC3CCCC3)sc2n1	CXCR6 inh 99.3 | CXCR6 antag conf inactive
COc1nc(OCCNC(C)=O)nc(N(C)C)n1	CXCR6 inh 56.2 | CXCR6 antag conf inactive
Clc1nc(-c2ccccn2)nc2scc(-c3ccccc3)c12	CXCR6 inh 51.3, EBI2 antag 61.2 | CXCR6 antag conf inactive
O=C(NCCO)c1cccc(-c2cnc3cccnn23)c1	none (no result: CCR6 antagonist, APJ antagonist, APJ agonist)
Cc1ccc(NC(=O)c2nc(S(=O)(=O)Cc3ccccc3)ncc2Cl)cc1	CXCR6 inh 59.3, CCR6 antagonist 80.0 | CXCR6 antag conf 56.7
Clc1ccc(Cn2ncc3c(N4CCN(c5ccccc5)CC4)ncnc32)cc1	none (no result: CCR6 antagonist, APJ antagonist, APJ agonist)
COc1ccc(-n2nnnc2S(=O)(=O)CC(=O)N2CCCCC2)cc1	CXCR6 inh 48.2, EBI2 antag 42.9 | CXCR6 antag conf 49.3
Cc1nnc(Sc2cc(NCCCO)c([N+](=O)[O-])c3nonc23)s1	CXCR6 inh 66.8, CCR6 antagonist 92.2 (no result: APJ antagonist, APJ agonist) | CXCR6 antag conf 99.8
CCCc1cc(=O)oc2cc(OC(=O)CN3C(=O)NC4(CCCC4)C3=O)ccc12	CXCR6 inh 46.4, CCR6 antagonist 66.7 | CXCR6 antag conf inactive
O=c1c2c([nH]n1-c1ccccc1)C[C@@H](C1CCCCC1)O[C@H]2c1ccc(F)cc1	none (no result: CCR6 antagonist, APJ antagonist, APJ agonist)
COc1cc(/C=C(\C#N)c2nc3ccccc3o2)ccc1O	CXCR6 inh 49.1, CCR6 antagonist 55.3 | CXCR6 antag conf 43.0
COC(=O)c1ccc(CCc2cc(O)c(Br)cc2O)cc1	CXCR6 inh 54.9 (no result: CCR6 antagonist, APJ antagonist, APJ agonist) | CXCR6 antag conf 48.6
Cc1nnc(Sc2cc(NCCO)c([N+](=O)[O-])c3nonc23)s1	CXCR6 inh 71.2, CCR6 antagonist 68.4 (no result: APJ antagonist, APJ agonist) | CXCR6 antag conf 75.5
Nc1cccc2c1C(=O)N(C(=O)/C=C/c1ccc(F)cc1)C2=O	CXCR6 inh 48.3, CCR6 antagonist 60.9 | CXCR6 antag conf inactive
COc1ccc(OC)c(/C=C/c2ccc3cccc(O)c3n2)c1	CXCR6 inh 48.4 (no result: CCR6 antagonist) | CXCR6 antag conf 59.1
CC(C)NC(=O)C1(C#N)C=C1c1ccccc1 (centres undefined)	none (no result: CCR6 antagonist, APJ antagonist, APJ agonist)
O=C1CN(C(=O)c2cccc([N+](=O)[O-])c2)CC(=O)N1	none
COc1ccc(C(=O)/C(=C\c2ccco2)N2C=CC=CC2=C(C#N)C#N)cc1	CXCR6 inh 83.5, CCR6 antagonist 100.2, APJ antagonist 85.6, EBI2 antag 54.0 | CXCR6 antag conf 102.9
Cc1cc(C)c2cc(CN(CCO)C(=O)Nc3ccc(Cl)cc3)c(=O)[nH]c2c1	none (no result: CXCR6 inh, m5-HT2A agonist, EBI2 antag)
S=c1nc(-c2ccccc2)[nH]c2ccc(Br)cc12	CXCR6 inh 42.2 | CXCR6 antag conf inactive
CCC1=NN(C(=O)c2cccc([N+](=O)[O-])c2)C(O)(c2ccc(C)cc2)C1 (centres undefined)	CXCR6 inh 48.4, CCR6 antagonist 66.4 | CXCR6 antag conf inactive
CCC(=O)OCCNc1cc(Sc2nc3ccccc3[nH]2)c2nonc2c1[N+](=O)[O-]	CXCR6 inh 101.6, CCR6 antagonist 117.0 (no result: APJ antagonist, APJ agonist) | CXCR6 antag conf 106.3
COc1cccc(Cn2cnc(-c3ccccc3OC)c2C2CC2)c1	none (no result: CCR6 antagonist, APJ antagonist, APJ agonist)
CC1=C(C(=O)Nc2ccccn2)C(c2ccc(Cl)cc2)NC(=S)N1 (centres undefined)	none
CO[C@@H]1CN(C)C(=O)c2cc(NS(=O)(=O)c3ccc(C)cc3)ccc2OC[C@H](C)N(Cc2nccs2)C[C@H]1C	none (no result: CXCR6 inh, CCR6 antagonist, APJ antagonist, APJ agonist)
C=CCC(NC(=O)N(C)C)(C(=O)OC)C(C)O (centres undefined)	none (no result: CXCR6 inh, CCR6 antagonist, APJ antagonist, APJ agonist)
CCCCN(CC)CCNS(=O)(=O)c1ccc2c(c1)oc(=O)n2C	none
CCCC(=O)OCCNc1cc(SCc2ccco2)c2nonc2c1[N+](=O)[O-]	CXCR6 inh 38.2, CCR6 antagonist 67.4 | CXCR6 antag conf 52.7
Cc1cccc(NC(=O)c2cc(S(=O)(=O)N3CCCCC3)c[nH]2)c1	none (no result: CCR6 antagonist, APJ antagonist, APJ agonist)
COc1ccc(C(=O)C2CCN(C(=S)NCCc3ccccc3)CC2)cc1	none
COc1cccc(-c2cnc3c(NC(C)=O)cc(-c4ccc(C(=O)NC5CC5)cc4)cn23)c1	none (no result: CCR6 antagonist, APJ antagonist, APJ agonist)
C/C(=N\Nc1nc2ccccc2[nH]1)c1ccccn1	CXCR6 inh 41.7 (no result: CCR6 antagonist) | CXCR6 antag conf 70.0
NNC(=O)c1cccc(COc2ccc3c(c2)CCC3)c1	CXCR6 inh 49.3 | CXCR6 antag conf inactive
C=C(C)c1cccc(C(C)(C)NC(=O)NC(c2ccccc2)c2ccc(OC)cc2)c1 (centres undefined)	CXCR6 inh 45.4 | CXCR6 antag conf inactive
Cc1ccc(NCC(=O)c2ccc(C)cc2)cc1	CXCR6 inh 44.0, CCR6 antagonist 82.5 | CXCR6 antag conf 57.8
